A selection: hits, their analogues and other compounds. The true share with any hit is near 1.6%.
SKN-1 inh – suppressors of acrylamide-induced Pgst-4::GFP reporter in worms, primary screen, SKN-1 inhibitor project, whole organism, uHTS, GFP/RFP fluorescence ratio, strain VP596. C. elegans VP596 Pgst-4::GFP/RFP ratio, 24 h. inhibition, % at 21.8 µM. hit rate 0.49% among 360,000;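 active means interference check ratio from 0.5 to 1.5 plus GFP to RFP signal ratio inhibition reaching or exceeding a fixed threshold, cut at about 30% in these data, passing the limit was not always enough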
MsrA inhibitor – bovine MsrA enzyme inhibitors, primary screen, biochemical, absorbance, HTS | hit rate 0.75% among 360,000 | AID 651718, 2012 | inhibition, % at 15.5 µM | purified bovine MsrA, absorbance read-out | Methionine sulfoxide reductase A (Bos taurus);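 further: 0% = vehicle wells with enzyme and 100% = reference inhibitor wells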
p-CIP stab down – p/CIP-EGFP fusion destabilizers, primary screen, fluorescence, F442A cells; Q05BA5; 16 h; decrease of EGFP signal, % at 10 µM; hit rate 0.01% among 290,000; AID 1984, 2009;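 active means EGFP signal decrease of at least 30% at 10 µM or well 3 SD below plate mean, unless failing retest; inactive means the rest, including hits failing retest or dose response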
Target sequence (Q05BA5 1-1403): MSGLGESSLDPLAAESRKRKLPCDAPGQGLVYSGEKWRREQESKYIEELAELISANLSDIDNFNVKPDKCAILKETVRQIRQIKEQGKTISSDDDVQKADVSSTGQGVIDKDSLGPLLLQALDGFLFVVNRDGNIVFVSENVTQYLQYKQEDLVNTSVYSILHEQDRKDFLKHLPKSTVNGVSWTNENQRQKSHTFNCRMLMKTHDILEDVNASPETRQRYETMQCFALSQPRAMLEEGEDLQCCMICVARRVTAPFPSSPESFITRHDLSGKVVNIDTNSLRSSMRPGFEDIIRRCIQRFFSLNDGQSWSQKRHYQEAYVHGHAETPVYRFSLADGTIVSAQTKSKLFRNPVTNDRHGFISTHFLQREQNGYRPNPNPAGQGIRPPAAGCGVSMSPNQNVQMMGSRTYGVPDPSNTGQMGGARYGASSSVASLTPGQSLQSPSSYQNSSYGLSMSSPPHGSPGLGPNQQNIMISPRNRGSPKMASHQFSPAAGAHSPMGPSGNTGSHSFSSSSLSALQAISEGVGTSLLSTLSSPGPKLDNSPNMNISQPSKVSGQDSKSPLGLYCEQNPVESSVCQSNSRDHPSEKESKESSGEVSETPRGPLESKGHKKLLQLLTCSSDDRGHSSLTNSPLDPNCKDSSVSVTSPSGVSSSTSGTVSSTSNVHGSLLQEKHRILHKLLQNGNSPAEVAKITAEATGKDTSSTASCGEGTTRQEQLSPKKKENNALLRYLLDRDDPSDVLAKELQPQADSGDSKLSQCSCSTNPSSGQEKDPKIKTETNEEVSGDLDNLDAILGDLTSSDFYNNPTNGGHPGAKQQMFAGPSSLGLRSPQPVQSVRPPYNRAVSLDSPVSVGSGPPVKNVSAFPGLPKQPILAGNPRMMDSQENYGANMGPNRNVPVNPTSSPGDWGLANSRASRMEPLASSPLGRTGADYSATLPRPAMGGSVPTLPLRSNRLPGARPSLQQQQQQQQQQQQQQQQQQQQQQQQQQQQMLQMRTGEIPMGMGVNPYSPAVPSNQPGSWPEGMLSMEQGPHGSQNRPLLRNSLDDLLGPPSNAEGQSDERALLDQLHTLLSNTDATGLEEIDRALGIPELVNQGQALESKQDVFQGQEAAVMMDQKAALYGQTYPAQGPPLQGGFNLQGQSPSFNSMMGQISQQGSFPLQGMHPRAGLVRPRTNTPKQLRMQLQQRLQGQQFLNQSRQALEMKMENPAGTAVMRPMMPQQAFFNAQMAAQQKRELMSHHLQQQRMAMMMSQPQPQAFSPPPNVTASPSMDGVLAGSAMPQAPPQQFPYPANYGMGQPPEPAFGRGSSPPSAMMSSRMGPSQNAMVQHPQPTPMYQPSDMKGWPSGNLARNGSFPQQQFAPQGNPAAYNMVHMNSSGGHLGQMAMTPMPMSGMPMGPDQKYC
MT1-MMP act inh – blockers of MT1-MMP proenzyme processing, primary screen, HT1080 RFP-PRO-GFP cells, GFP/RFP fluorescence. Matrix metalloproteinase-14 (Homo sapiens), P50281. GFP/RFP ratio fluorescence, overnight; percent of plate control window, DMSO zero. GFP/RFP ratio change, % at 20 µM. hit rate 0.061% among 360,000;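 active means GFP/RFP ratio change of at least 30% with cell ATP level not reduced by more than half and red fluorescence within 50% of control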
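Compound: 20 µM single dose, 1% DMSO / System: HT1080 RFP-PRO-GFP cells / Controls: DMSO and RFP-L50D-GFP cell wells / Read-out basis: GFP/RFP fluorescence ratio / Schedule: overnight compound exposure at 37 °C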
bovine MsrA act – bovine MsrA enzyme activators, primary screen, biochemical, absorbance, HTS. Methionine sulfoxide reductase A (Bos taurus). purified bovine MsrA, absorbance read-out. activation, % at 10.6 µM. hit rate 0.3% among 360,000. AID 602163, 2012; in the data active means activation above about 7.5%;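 further: 0% = vehicle and 100% = reference activator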
MsrA inh confirm – bovine MsrA inhibitors, retest, confirmation, biochemical, absorbance, HTS | shares compounds with MsrA inhibitor | AID 651822, 2012 | hit rate 41% among 2,300 | inhibition, % at 15.5 µM | purified bovine MsrA, absorbance read-out;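 further: coupled to thioredoxin reductase with NADPH and selenocystamine and DMSO as substrate; 0% = vehicle only and 100% = full effect of reference inhibitor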
Active calls of the source: *; . = no result shown. Unless noted, no stated cut-off is given here; in the data, active means inhibition above about 4.5%; inactive means the rest.

SMILES | SKN-1 inh | MsrA inhibitor | p-CIP stab down | MT1-MMP act inh | bovine MsrA act | MsrA inh confirm
COc1ccc(/C=C2\SC(=O)N(CCNC(=O)C3CSC4(C)CCC(=O)N34)C2=O)cc1 (stereo not drawn) | -22.6 | 6.4* | . | -1.5 | -7.5 | 3.0
Cc1cc(N2CCN(S(C)(=O)=O)C[C@@H]2C)ccc1N1CCN(Cc2ccccc2)[C@@H](C)C1 | . | -0.7 | . | . | . | .
O=C(Nc1ccon1)c1sc2cc(F)ccc2c1Cl | 9.5 | 0.8 | 2.8 | 1.7 | -2.5 | .
Brc1ccc(N2O[C@H]3C=C[C@@H]2C3)nc1 | . | -0.3 | . | . | . | .
COc1ccc(/C=N/NC(=O)CCC(=O)Nc2ccc(F)cc2)c(OC)c1 | -0.7 | 3.9 | -2.1 | 3.3 | -9.9 | .
O=C(N[C@H](C(=O)N1CCC[C@H]1C(=O)NCc1ccccc1)c1ccccc1)C1CCCC1 | . | -0.1 | . | . | . | .
BrC(/C=N/Nc1nc(N2CCOCC2)nc(N2CCOCC2)n1)=C/c1ccccc1 | -3.5 | 5.5* | -28.7 | -7.2 | -2.2 | 4.2
CN1/C(=C\C=O)C(C)(C)c2ccccc21 | 32.5 | 6.8* | -44.1 | 9.9 | -0.9 | 6.0*
O=C(/C=C/c1cccs1)Nc1ccc(S(=O)(=O)Nc2ncccn2)cc1 | -7.1 | 4.7* | -8.1 | 2.0 | -6.7 | 4.5
COc1cc(/C=N/NC(=O)[C@H](Cc2c[nH]c3ccccc23)NC(=O)OCC(C)C)cc([N+](=O)[O-])c1O | 12.0 | 6.4* | -13.1 | 10.9 | -6.8 | 4.4
C/C(=N\NC(=O)c1cccnc1)c1cc2ccccc2o1 | -13.1 | 6.7* | -0.2 | 3.9 | -2.7 | 6.0*
C=CCNCc1cccn1-c1sc2c(c1C#N)CCCC2 | 3.9 | -0.9 | 6.2 | 0.3 | -5.7 | .
COc1ccc(-c2nc(-c3ccncc3)no2)cc1 | 17.3 | 0.7 | -5.8 | 3.2 | -0.9 | .
COCc1[nH]nc2c1C(c1cccc(C(F)(F)F)c1)N(c1ccc(OC)cc1)C2=O (stereo not drawn) | . | -0.7 | . | . | . | .
O=C(N/N=C/C(Cl)=C/c1ccc([N+](=O)[O-])cc1)C(=O)Nc1ccccc1C(=O)O | 1.7 | 7.5* | 3.0 | 2.3 | -3.9 | 3.5
O=c1cc(-c2ccc(O)cc2)oc2cc(O[C@@H]3O[C@H](CO)[C@@H](O)[C@H](O)[C@H]3O[C@@H]3OC[C@](O)(CO)[C@H]3O)cc(O)c12 | -0.7 | 5.3* | 1.7 | 4.8 | -2.2 | 3.0
CS(=O)(=O)c1ccc(-c2nnc(NC(=O)c3ccc(S(=O)(=O)N4CCCC4)cc3)o2)cc1 | -1.5 | 5.1* | . | -0.1 | -2.1 | 4.5
Cn1ccc(C(=O)N/N=C/c2c[nH]c3ccccc23)n1 | 2.0 | 5.7* | -8.6 | . | -14.1 | 3.1
Cc1cccc(Nc2nc(-c3ccc(F)cc3)cs2)n1 | 15.7 | -0.7 | -2.1 | -1.9 | -3.9 | .
CN(C(=O)c1cccc(NC(=O)Cc2ccc(NC(=O)C3CCN(C(=O)c4ccccc4)CC3)cc2)c1)C1CC1 | 4.9 | -0.7 | . | -0.1 | -1.1 | .
Cc1noc(C)c1NC(=O)N(C)C[C@H]1OCc2cn(nn2)CCCC(=O)N([C@H](C)CO)C[C@@H]1C | . | 0.9 | . | . | . | .
Cc1ccc(/C=N/NC(=O)c2cccc([N+](=O)[O-])c2)o1 | 5.8 | 5.2* | -2.9 | 1.9 | -3.2 | 4.9*
CC(=O)c1ccc(NC(=O)/C(=C\c2cccs2)NC(=O)c2ccco2)cc1 | -6.5 | 5.0* | -9.9 | -0.9 | -13.2 | 4.7*
COc1ccc(/C=C2\SC(=O)N(CCn3cnnn3)C2=O)cc1 | 1.5 | 6.3* | -2.7 | . | -5.7 | 4.5
CC1(C)CC(=O)c2sc(NS(C)(=O)=O)nc2C1 | 8.7 | 6.6* | -5.3 | 4.2 | -4.9 | 3.9
SMILES | SKN-1 inh | MsrA inhibitor | p-CIP stab down | MT1-MMP act inh | bovine MsrA act | MsrA inh confirm
c1ccc2sc(NC3=NCN(C4CCCCC4)CN3)nc2c1 | 3.1 | . | 4.4 | 0.1 | -1.6 | .
C#CCn1c2ccccc2c2nc3ccccc3nc21 | 26.8 | 5.5* | -17.7 | 0.1 | 3.1 | 1.5
C(=C\c1ccccc1)/CN1CCN(C(c2ccccc2)c2ccccc2)CC1 | 24.0 | -1.2 | -4.1 | -8.8 | 0.0 | .
N#Cc1ccc(OCC(=O)N[C@@H](Cc2ccccc2)c2nc3ccccc3[nH]2)cc1 | . | -0.9 | . | . | . | .
COc1ccc(NC(=O)/C(=C/c2ccc3c(c2)OCO3)NC(C)=O)cc1 | 1.2 | 5.0* | -3.3 | -3.3 | -3.4 | 2.5
CC(C)(C)c1ccc(/C=C2\CCn3c2nc2cc(C(=O)O)ccc2c3=O)cc1 | 3.2 | . | -2.2 | 11.9 | -7.1 | .
